How the values were obtained:
[1] = target: T1, Growth hormone secretagogue receptor type 1 (Homo sapiens, UniProt Q92847); assay: Inverse agonist at recombinant human GHSR1a expressed in HEK293 cells assessed as decrease in IP1 accumulation after 1 hr by IP1-d2-based HTRF assay; assay type: functional, cell-based
Summary of the method: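 HEK293 cells stably expressing human GHSR1a were seeded on Matrigel in complete DMEM for 18–22 h at 37 °C, 5% CO2. Compound in stimulation buffer was applied for 1 h at 37 °C. IP1-d2 and Tb-cryptate were then added for 1 h at room temperature, with HTRF read at 620/665 nm. Mean of at least two independent runs in triplicate.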

[2] = target: T1, Growth hormone secretagogue receptor type 1; assay: Antagonist activity at recombinant human GHSR1a expressed in HEK293 cells assessed as inhibition of ghrelin-induced intracellular calcium release incubated for 20 secs and measured after 2 mins by FLIPR assay; assay type: functional, cell-based
Summary of the method: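 HEK293/GHSR1a cells were dye-loaded for 30-60 min. Compounds and 10 nM ghrelin were added at t = 20 s, with a 15 min compound preincubation described. Calcium response was read for 2 min. IC50 was taken from dose-response fits of the reduction in ghrelin response; mean of at least two independent runs done in triplicate.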

[3] = target: T1, Growth hormone secretagogue receptor type 1; assay: Agonist activity at recombinant human GHSR1a expressed in HEK293 cells assessed as induction of intracellular calcium release after 15 mins by FLIPR assay; assay type: functional, cell-based; settings: read-out: EC50
Summary of the method: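 HEK293 cells stably expressing human GHSR1a, seeded 24 h before the run, then loaded with calcium dye for 30-60 min at room temperature or 37 °C. DMSO-dissolved compounds were added and intracellular calcium release was monitored by FLIPR fluorescence.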

[4] = Clearance in mouse liver microsomes at 0.625 uM preincubated for 5 mins followed by NADPH addition and measured after 60 mins by LC-MS/MS analysis; assay type: ADME, microsome; settings: read-out: CLH
Summary of the method: (§1)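 Liver microsomes (0.625 mg/mL protein) in 50 mM potassium phosphate pH 7.4 with 0.625 µM test item, prewarmed 5 min at 37 °C. Reaction started with NADPH (5 mM solution). Samples taken at 0, 5, 15, 30 and 60 min into cold MeCN with internal standard, analysed by LC-MS/MS. Intrinsic clearance derived by the half-life approach.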

[5] = Clearance in human liver microsomes at 0.625 uM preincubated for 5 mins followed by NADPH addition and measured after 60 mins by LC-MS/MS analysis; assay type: ADME, microsome; settings: read-out: CLH; summary of the method: as §1
[6] = Clearance in rat liver microsomes at 0.625 uM preincubated for 5 mins followed by NADPH addition and measured after 60 mins by LC-MS/MS analysis; assay type: ADME, microsome; settings: read-out: CLH; summary of the method: as §1

T1 sequence (Q92847 whole entry): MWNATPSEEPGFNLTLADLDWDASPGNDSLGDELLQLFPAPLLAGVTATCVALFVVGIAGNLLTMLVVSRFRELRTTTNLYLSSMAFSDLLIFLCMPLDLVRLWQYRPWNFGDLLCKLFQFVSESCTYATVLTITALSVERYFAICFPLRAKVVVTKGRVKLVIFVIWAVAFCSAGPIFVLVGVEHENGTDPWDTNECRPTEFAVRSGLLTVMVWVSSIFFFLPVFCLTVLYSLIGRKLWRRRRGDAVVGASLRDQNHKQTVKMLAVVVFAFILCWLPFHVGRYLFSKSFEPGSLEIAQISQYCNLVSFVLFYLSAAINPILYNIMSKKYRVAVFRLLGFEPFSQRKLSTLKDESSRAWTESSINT

| SMILES | EC50 ([1]; hek293) | IC50 [2] [nM] | EC50 [3] [nM] | EC50 ([1]; read-out: EC50) [nM] | microsomal CLint at 0.625 µM [4] [µL/min/mg] | microsomal CLint at 0.625 µM [5] [µL/min/mg] | microsomal CLint at 0.625 µM [6] [µL/min/mg] |
| --- | --- | --- | --- | --- | --- | --- | --- |
| Cc1cc(-c2ccc3c(c2)CCC3N2CCC(N(C)C(=O)NC(C)c3cccc(Cl)c3Cl)CC2)ncn1 (stereo not drawn) | Not Active | 2330 | > 30000 |  |  |  |  |
| Cc1cc(-c2ccc3c(c2)CCC3N2CCC(N(C)C(=O)N[C@@H](CC3CC3)c3cccc(Cl)c3Cl)CC2)ncn1 (stereo partly drawn) |  | 5400 |  | 970 |  |  |  |
| Cc1cc(-c2ccc3c(c2)CCC3N2CCC(N(C)C(=O)NCc3ccc(C#CC4CC4)c(Cl)c3Cl)CC2)ncn1 (stereo not drawn) | Not Active | 1130 |  |  |  |  |  |
| Cc1cc(-c2ccc3c(c2)CCC3N2CCC(N(C)C(=O)NCc3cccc(Cl)c3Cl)CC2)ncn1 (stereo not drawn) | Not Active | 2700 |  |  |  |  |  |
| CCN(C(=O)N[C@@H](C)c1ccc(C#CC2CC2)c(Cl)c1Cl)C1CCN(C2CCc3cc(-c4cc(C)ncn4)ccc32)CC1 (stereo partly drawn) |  | 2920 |  | 937 |  |  |  |
| Cc1cn2cc(CNC(=O)N(C)C3CCN(C)CC3)nc2s1 | Not Active | > 30000 | > 30000 |  |  |  |  |
| C[C@H](NC(=O)N(C)C1CCN(C2CCc3cc(-c4ncccn4)ccc32)CC1)c1ccc(C#CC2CC2)c(Cl)c1Cl (stereo partly drawn) |  | 798 |  | 634 |  |  |  |
| COc1ccc([C@H](C)NC(=O)N(C)C2CCN(C3CCc4cc(N)ccc43)CC2)c(Cl)c1Cl (stereo partly drawn) | Not Active | 1510 |  |  | 70.4 | 47.1 |  |
| Cc1cc(-c2ccc3c(c2)CCC3N2CCC(N(C)C(=O)N[C@@H](C)c3ccc(C#CC4CC4)c(Cl)c3Cl)C2)ncn1 (stereo partly drawn) | Not Active | 148 |  |  |  |  |  |
| Cc1cc(-c2ccc3c(c2)CC[C@H]3N2CC3(CCN(C(=O)N[C@@H](C)c4cccc(Cl)c4Cl)CC3)C2)ncn1 | Not Active | 4010 | > 30000 |  |  |  |  |
| COc1ccc([C@H](C)NC(=O)N(C)C2CCN(C3CCc4cc(Cl)ccc43)CC2)c(Cl)c1Cl (stereo partly drawn) |  | 315 |  | 40.7 | 388 | 241 | 271 |
| Cc1cc(-c2ccc3c(c2)CCC3N2CCC(N(C)C(=O)N[C@H](c3ccc(-c4cnccn4)c(Cl)c3Cl)C(F)(F)F)CC2)ncn1 (stereo partly drawn) |  | 8080 |  | 2160 |  |  |  |
| COc1ccc([C@H](C)NC(=O)N(C)C2CCN(C3CCc4cc(O)ccc43)CC2)c(Cl)c1Cl (stereo partly drawn) | Not Active | 1300 |  |  | 117 | 87.1 |  |
| COc1ccc2c(c1)CCC2N1CCC(N(C)C(=O)N[C@@H](C)c2ccc(OC)c(Cl)c2Cl)CC1 (stereo partly drawn) |  | 120 |  | 85.7 |  |  |  |
| Cc1cc(-c2ccc3c(c2)CCC3N2CCC(N(C)C(=O)N[C@@H](C)c3ccc(N)c(Cl)c3Cl)CC2)ncn1 (stereo partly drawn) |  | 571 |  | 121 |  |  |  |
| C[C@H](NC(=O)N(C)C1CCN(C2CCc3cc(-c4cncnc4)ccc32)CC1)c1ccc(C#CC2CC2)c(Cl)c1Cl (stereo partly drawn) |  | 85.9 |  | 84.8 |  |  |  |
| C#Cc1ccc([C@H](C)NC(=O)N(C)C2CCN(C3CCc4cc(C)ccc43)CC2)c(Cl)c1Cl (stereo partly drawn) | Not Active | 106 |  |  |  |  |  |
| COc1ccc([C@H](CC2CC2)NC(=O)N(C)C2CCN(C3CCc4cc(-c5cc(C)ncn5)ccc43)CC2)c(Cl)c1Cl (stereo partly drawn) |  | 1800 |  | 439 |  |  |  |
| Cc1cc(-c2ccc3c(c2)CC[C@@H]3N2CCC(N(C)C(=O)N[C@@H](C)c3ccc(C#CC4CC4)c(Cl)c3Cl)CC2)ncn1 |  | 1280 |  | 1280 |  |  |  |

— ChEMBL document CHEMBL4257564, “Rational Design, Synthesis, and Pharmacological Characterization of Novel Ghrelin Receptor Inverse Agonists as Potential Treatment against Obesity-Related Metabolic Diseases” (J Med Chem, 2018)
